ChEMBL document CHEMBL4725346, “Syntheses and Evaluation of New Bisacridine Derivatives for Dual Binding of G-Quadruplex and i-Motif in Regulating Oncogene c-myc Expression” (J Med Chem, 2020)
The source made the active and inactive calls. No cut-off for these calls is given here.

Columns and labels:
[1] = Stabilization of 5'-FAM/3'-TAMRA labeled hairpin DNA F10T (unknown origin) assessed as change in melting temperature at 5 uM by FRET assay
dsDNA = assay: Binding affinity to 5'-biotin labeled duplex DNA (unknown origin) by surface plasmon resonance method; type: nucleic-acid assay
In short: (§1)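 SPR: 5'-biotin DNA diluted to 1 μM and captured (1000 RU) on a sensor chip, with a blank cell as reference. Running buffers: Py33 in 20 mM MES pH 5.8, 100 mM KCl, 0.05% Tween-20; Pu27 and duplex in 50 mM Tris-HCl pH 7.4, 100 mM KCl. Six ligand concentrations serially diluted from DMSO stock. Association 260 s, dissociation 300 s at 25 °C; NaOH regeneration; blank sensorgrams subtracted.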

[2] = Stabilization of 5'-FAM/3'-TAMRA labeled c-myc promoter i-motif DNA FPy33T (unknown origin) assessed as change in melting temperature at 1 uM by FRET assay (reference value: 53.2 degreeC)
In short: (§2)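 FRET melting of dual FAM/TAMRA-labelled FPy33T annealed in 1× BPES (30 mM potassium phosphate, 1 mM EDTA, 100 mM KCl), pH 5.5. Final 0.2 µM DNA with or without ligand. Excitation 470 nm, emission 530 nm, read every 1 °C over 37–99 °C. ΔTm taken against DNA alone.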

Quadruplex DNA [3] = assay: Stabilization of 5'-FAM/3'-TAMRA labeled c-myc promoter G-quadruplex DNA FPu22T (unknown origin) assessed as change in melting temperature at 5 uM by FRET assay (reference value: 66.5 degreeC); type: nucleic-acid assay
In short: (§3)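 FRET melting of dual FAM/TAMRA-labelled FPu22T annealed in 10 mM Tris-HCl pH 7.4 with KCl. Final 0.2 µM DNA with or without ligand. Excitation 470 nm, emission 530 nm, read every 1 °C over 37–99 °C on a real-time PCR cycler. ΔTm = Tm(DNA+ligand) − Tm(DNA).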

Quadruplex DNA [4] = assay: Stabilization of 5'-FAM/3'-TAMRA labeled c-myc promoter G-quadruplex DNA FPu22T (unknown origin) assessed as change in melting temperature at 1 uM by FRET assay (reference value: 66.5 degreeC); type: nucleic-acid assay; in short: as §3
[5] = Stabilization of 5'-FAM/3'-TAMRA labeled hairpin DNA F10T (unknown origin) assessed as change in melting temperature at 1 uM by FRET assay (reference value: 59.1 degreeC)
[6] = Stabilization of 5'-FAM/3'-TAMRA labeled c-myc promoter i-motif DNA FPy33T (unknown origin) assessed as change in melting temperature at 5 uM by FRET assay (reference value: 53.2 degreeC); in short: as §2
[7] = Drug uptake in human SiHa cells; type: ADME, cell-based
[8] = Stabilization of c-myc promoter i-motif DNA Py33 (unknown origin) assessed as increase in slower migration band incubated overnight by silver staining based PAGE analysis
In short: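 Py33 (3 µM) co-annealed with increasing ligand in 1× BPES pH 6.8 at 95 °C for 5 min, cooled, held at 4 °C overnight. Run on native 20% acrylamide in 1× TBE at 140 V for 5 h at 5 °C, then silver-stained.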

[9] = Binding affinity to 5'-biotin labeled c-myc promoter i-motif DNA Py33 (unknown origin) by surface plasmon resonance method; in short: as §1
[10] = Stabilization of c-myc promoter i-motif DNA Py33 (unknown origin) assessed as reduction in appearance of random coil confirmation at pH 5.5 by CD spectroscopy
In short: (§4)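 Py33 at 1 µM in 1× BPES pH 5.5 (pH 6.8 random-coil reference), with or without ligand. Annealed at 95 °C for 5 min, cooled, kept at 4 °C overnight. CD spectra in a 4 mm cuvette over 230–350 nm, three scans averaged, buffer-corrected; peaks followed at 288 and 260 nm.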

[11] = Stabilization of c-myc promoter i-motif DNA Py33 (unknown origin) assessed as effect on melting temperature at 5 uM by CD spectroscopy
In short: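 CD melting: Py33 at 1 µM in 1× BPES pH 6.4, with or without ligand. Annealed at 95 °C for 5 min, slowly cooled, then heated at 1 °C/min while monitoring 260 nm. Tm obtained by curve fitting.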

Quadruplex DNA [12] = assay: Stabilization of c-myc promoter G-quadruplex DNA Pu27 (unknown origin) assessed as effect on melting temperature at 5 uM by CD spectroscopy; type: nucleic-acid assay
In short: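 CD melting: Pu27 diluted to 1 µM in 10 mM Tris-HCl, 5 mM KCl, pH 7.4, with or without ligand. Annealed at 95 °C for 5 min, slowly cooled, then heated at 1 °C/min while monitoring 260 nm. Tm obtained by curve fitting.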

[13] = Stabilization of c-myc promoter i-motif DNA Py33 (unknown origin) assessed as decrease in positive peak intensity at pH 5.5 measured at 288 nanometer by CD spectroscopy; in short: as §4
Quadruplex DNA [14] = assay: Binding affinity to 5'-biotin labeled c-myc promoter G-quadruplex DNA Pu27 (unknown origin) by surface plasmon resonance method; type: nucleic-acid assay; in short: as §1
[15] = Stabilization of c-myc promoter i-motif DNA Py33 (unknown origin) assessed as decrease in negative peak intensity at pH 5.5 measured at 260 nanometer by CD spectroscopy; in short: as §4
SiHa = assay: Antiproliferative activity against human SiHa cells after 48 hrs by MTT assay; type: functional, cell-based
In short: (§5)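 Cells seeded at 5.0×10^3 per well, pre-incubated 12 h at 37 °C, 5% CO2, then exposed to compounds for 48 h; DMSO-only control. MTT (2.5 mg/mL) added for 4 h, formazan dissolved in DMSO, absorbance at 570 nm. Each dose tested in triplicate; IC50 from percentage survival relative to negative control.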

A549 = assay: Antiproliferative activity against human A549 cells after 48 hrs by MTT assay; type: functional, cell-based; conditions: A549, 48 h; in short: as §5
HeLa = assay: Antiproliferative activity against human Hela cells after 48 hrs by MTT assay; type: functional, cell-based; in short: as §5
A-375 = assay: Antiproliferative activity against human A-375 cells after 48 hrs by MTT assay; type: functional, cell-based; conditions: A-375, 48 h; in short: as §5
ssDNA = assay: Binding affinity to 5'-biotin labeled single-stranded DNA Py33 (unknown origin) at <=50 uM by surface plasmon resonance method; type: nucleic-acid assay
U2OS = assay: Antiproliferative activity against human U2OS cells after 48 hrs by MTT assay; type: functional, cell-based; in short: as §5
Huh-7 = assay: Antiproliferative activity against human Huh-7 cells after 48 hrs by MTT assay; type: functional, cell-based; conditions: Huh-7, 48 h; in short: as §5
HCT-116 = assay: Antiproliferative activity against human HCT-116 cells after 48 hrs by MTT assay; type: functional, cell-based; conditions: HCT-116, 48 h; in short: as §5
Quadruplex DNA [16] = assay: Binding affinity to c-myc promoter G-quadruplex/i-motif in human SiHa cells assessed as reduction in c-myc mRNA level at 5 uM incubated for 24 hrs by qRT-PCR analysis; type: cell-based; set-up: scale not given: the % may be the effect or the level left
Quadruplex DNA [17] = assay: Binding affinity to c-myc promoter G-quadruplex/i-motif in human SiHa cells assessed as reduction in c-myc expression at 5 uM incubated for 24 hrs by Western blot analysis; type: cell-based; set-up: scale not given: the % may be the effect or the level left
Quadruplex DNA [18] = assay: Binding affinity to c-myc promoter G-quadruplex/i-motif in human SiHa cells assessed as reduction in c-myc mRNA level incubated for 24 hrs by qRT-PCR analysis; type: cell-based; conditions: dose microM 0.625-2.5, time 24.0 hrs
In short: (§6)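 SiHa cells at 0, 0.625, 1.25 and 2.5 μM for 24 h; DMSO control. Total RNA extracted with TRIzol. 1.5 μg RNA reverse-transcribed with oligo dT18 and M-MLV (42 °C 60 min). PCR of 30 cycles (95/58/72 °C), products run on 1.2% agarose. β-actin as internal control; three repeats.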

Quadruplex DNA [19] = assay: Binding affinity to c-myc promoter G-quadruplex/i-motif in human SiHa cells assessed as reduction in c-myc expression at 1.25 uM incubated for 24 hrs by Western blot analysis; type: cell-based; set-up: scale not given: the % may be the effect or the level left
In short: (§7)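 SiHa cells treated 24 h at 0, 0.625, 1.25 and 2.5 μM, then lysed in buffer with 1 mM PMSF. Protein measured by BCA, equal loads run on 8% gel and blotted to PVDF. Probed with anti-c-MYC and anti-β-actin (loading control), HRP anti-rabbit secondary, chemiluminescence read-out.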

Quadruplex DNA [20] = assay: Binding affinity to c-myc wild-type promoter G-quadruplex/i-motif (unknown origin) expressed in human SiHa cells assessed as reduction in c-myc transcription by measuring decrease in ratio of renilla/firefly luciferase activity at 1/3 IC50 after 48 hrs by dual-luciferase reporter assay; type: cell-based
In short: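 SiHa cells transfected with 200 ng psiCHECK2 plasmid carrying wild-type, mutant or deleted c-myc promoter. Compounds added 8 h after transfection, then incubated 48 h at 37 °C. Cells washed with ice-cold PBS; Renilla/firefly activity ratio read by dual-luciferase assay.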

Quadruplex DNA [21] = assay: Stabilization of c-myc promoter G-quadruplex DNA Pu27 (unknown origin) in pH 7.4 Tris-HCl buffer by CD spectroscopy; type: nucleic-acid assay
In short: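 Pu27 at 1 µM in 10 mM Tris-HCl pH 7.4, with or without ligand. Annealed at 95 °C for 5 min, cooled to room temperature, stored at 4 °C overnight. CD spectra taken in a 4 mm cuvette over 230–350 nm, three scans averaged, smoothed and buffer-baseline corrected.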

Quadruplex DNA [22] = assay: Binding affinity to c-myc promoter G-quadruplex/i-motif in human SiHa cells assessed as reduction in c-myc mRNA level at 1.25 uM incubated for 24 hrs by qRT-PCR analysis; type: cell-based; set-up: scale not given: the % may be the effect or the level left; in short: as §6
Quadruplex DNA [23] = assay: Binding affinity to c-myc promoter G-quadruplex/i-motif in human SiHa cells assessed as reduction in c-myc expression incubated for 24 hrs by Western blot analysis; type: cell-based; in short: as §7
Quadruplex DNA [24] = assay: Binding affinity to c-myc promoter G-quadruplex/i-motif in human SiHa cells assessed as reduction in c-myc mRNA level at 2.5 uM incubated for 24 hrs by qRT-PCR analysis; type: cell-based; set-up: scale not given: the % may be the effect or the level left; in short: as §6
Quadruplex DNA [25] = assay: Binding affinity to c-myc promoter G-quadruplex/i-motif in human SiHa cells assessed as reduction in c-myc expression at 2.5 uM incubated for 24 hrs by Western blot analysis; type: cell-based; set-up: scale not given: the % may be the effect or the level left; in short: as §7

Cc1ccc2nc3ccc(C)cc3c(NCCN(C)C)c2c1
ΔTm [1]: 6.8 °C
Kd (dsDNA): 13.1 µM
ΔTm [2]: 2.7 °C
ΔTm (Quadruplex DNA [3]): 8.3 °C
ΔTm (Quadruplex DNA [4]): 6.2 °C
ΔTm [5]: 4.1 °C
ΔTm [6]: 10 °C

Cc1ccc2nc3ccc(C)cc3c(NCCNCCNc3c4cc(C)ccc4nc4ccc(C)cc34)c2c1
ΔTm [1]: 2.5 °C
ΔTm (Quadruplex DNA [3]): 6.2 °C
ΔTm [6]: 16 °C

Cc1ccc2nc3ccc(C(=O)NCCCN(C)C)cc3c(NCCCNCCNCCCNc3c4cc(C)ccc4nc4ccc(C(=O)NCCCN(C)C)cc34)c2c1
Drug uptake [7]: Not Active
Activity [8]: Dose-dependent effect
Kd (dsDNA): 21.7 µM
ΔTm [2]: 24.3 °C
Kd [9]: 1 µM
Activity [10]: Active
Activity [11]: Active
ΔTm (Quadruplex DNA [4]): 17.1 °C
ΔTm [5]: 2.8 °C
Activity (Quadruplex DNA [12]): Active
Activity [13]: Active
Kd (Quadruplex DNA [14]): 2.7 µM
Activity [15]: Active

c1ccc2c(NCCNCCNc3c4ccccc4nc4ccccc34)c3ccccc3nc2c1
IC50 (SiHa): 12 µM
IC50 (A549): 9.79 µM
Kd (dsDNA): 6.5 µM
ΔTm [2]: 0.7 °C
Kd [9]: 12.3 µM
IC50 (HeLa): 13.8 µM
IC50 (A-375): 6.85 µM
Activity (ssDNA): inactive
ΔTm (Quadruplex DNA [4]): 15.2 °C
IC50 (U2OS): 5.48 µM
ΔTm [5]: 2.5 °C
IC50 (Huh-7): 20 µM
IC50 (HCT-116): 11.1 µM
Kd (Quadruplex DNA [14]): 4.7 µM

Cc1ccc2nc3ccc(C)cc3c(NCCOCCOCCNc3c4cc(C)ccc4nc4ccc(C)cc34)c2c1
IC50 (SiHa): 0.56 µM
Drug uptake [7]: Active
IC50 (A549): 2.26 µM
Kd (dsDNA): 22.1 µM
ΔTm [2]: 1 °C
Activity (Quadruplex DNA [16]): 79.8%
Kd [9]: 26.2 µM
IC50 (HeLa): 1.36 µM
Activity (Quadruplex DNA [17]): 62.3%
Activity (Quadruplex DNA [18]): Dose-dependent effect
Activity (Quadruplex DNA [19]): 25.3%
Activity (Quadruplex DNA [20]): Active
Activity (Quadruplex DNA [21]): Active
IC50 (A-375): 1.75 µM
Activity [11]: inactive
ΔTm (Quadruplex DNA [4]): 13.5 °C
IC50 (U2OS): 1.23 µM
Activity (Quadruplex DNA [22]): 32.6%
Activity (Quadruplex DNA [23]): Dose-dependent effect
ΔTm [5]: 2.3 °C
Activity (Quadruplex DNA [12]): Active
IC50 (Huh-7): 1.95 µM
IC50 (HCT-116): 2.12 µM
Activity (Quadruplex DNA [24]): 55.8%
Kd (Quadruplex DNA [14]): 3.6 µM
Activity (Quadruplex DNA [25]): 42.2%
